From ChEMBL document CHEMBL4715714, “Design, synthesis and biological evaluation of thiosemicarbazones, hydrazinobenzothiazoles and arylhydrazones as anticancer agents with a potential to overcome multidrug resistance” (Eur J Med Chem, 2016) come the findings set out here.

Assay [1] has as its system MES-SA. Kind of assay: Cytotoxicity against human MES-SA cells transfected with mCherry fluorescent protein assessed as inhibition of cell proliferation incubated for 72 hrs by fluorescent assay. In kind it is functional, cell-based. In short, it runs like this: (§1)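 MES-SA and MES-SA/Dx5 cells were made to stably express mCherry by lentiviral transduction. Cells were seeded at 5000 (96-well) or 2500 (384-well) per well, allowed to attach 24 h, then treated with compound dilutions for 72 h. Viability was read as fluorescence, excitation 585 nm, emission 610 nm.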

The subject of assay [2] is MES-SA/Dx5. In words: Cytotoxicity against human MES-SA/DX5 cells transfected with mCherry fluorescent protein assessed as inhibition of cell proliferation incubated for 72 hrs by fluorescent assay. In kind it is functional, cell-based. A digest of the protocol: as §1
Assay [3] concerns MES-SA. In words: Cytotoxicity against human MES-SA cells assessed as inhibition of cell proliferation incubated for 72 hrs by MTT assay. Type of assay: functional, cell-based. A digest of the protocol: (§2)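 Cells were seeded (10000/well for A2780, 5000/well for MES-SA/Dx5 and KB-3-1/V1) and left to attach 12 h, then exposed to compound for 72 h. Medium was removed, and MTT (0.83 mg/mL) was added for 1 h at 37 °C. Cells were lysed in DMSO and absorbance read at 540 nm. Signal was corrected for unstained lysate background, normalized to untreated cells, and IC50 taken from a sigmoidal dose-response fit.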
(Tetrazolium dyes change colour on reduction, which living cells bring about.)

Assay [4] deals with MES-SA/Dx5. Kind of assay: Cytotoxicity against human MES-SA/DX5 cells assessed as inhibition of cell proliferation incubated for 72 hrs by MTT assay. In kind it is functional, cell-based. The conditions noted are these: for IC50: MES-SA/Dx5, 72 h. A digest of the protocol:
as §2

A further assay has as its system KB 3-1. In words: Cytotoxicity against human KB-3-1 cells assessed as inhibition of cell proliferation incubated for 72 hrs by MTT assay. The conditions noted are these: KB 3-1, 72 h. Type of assay: functional, cell-based. In short, it runs like this:
as §2

Another assay deals with KB-V1. In words: Cytotoxicity against human KB-V1 cells assessed as inhibition of cell proliferation incubated for 72 hrs by MTT assay. The conditions noted are these: KB-V1, 72 h. Type of assay: functional, cell-based. A digest of the protocol:
as §2

The test system of the next assay is A2780. In words: Cytotoxicity against human A2780 cells assessed as inhibition of cell proliferation incubated for 72 hrs by MTT assay. Type of assay: functional, cell-based. The conditions noted are these: A2780, 72 h. In short, it runs like this: as §2
Assay [5] in a line: Cytotoxicity against human A2780adr cells assessed as inhibition of cell proliferation incubated for 72 hrs by MTT assay. In kind it is functional, cell-based. The conditions noted are these: A2780 ADR. In short, it runs like this: as §2
Assay [6] is described as follows: Selectivity ratio of IC50 for human MES-SA cells to IC50 for human MES-SA/DX5 cells incubated for 72 hrs by MTT assay. In kind it is functional. A digest of the protocol: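 The selectivity ratio is the IC50 in P-gp-negative parental cells divided by the IC50 in the P-gp-positive resistant partner.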
Setting [7] is: Homo sapiens, MES-SA, 72 h, read-out: IC50.
Setting [8] is: Homo sapiens, MES-SA, 72 h, read-out: pIC50 (converted).
[9] abbreviates: Homo sapiens, MES-SA/Dx5, 72 h, read-out: IC50.
Setting [10] is: Homo sapiens, MES-SA/Dx5, 72 h, read-out: pIC50 (converted).

Calls of active or inactive are those of the source. No cut-off for these calls is given here.

With `C/C(=N\Nc1ccccn1)c1cc(C)c2ccccc2n1`, the IC50 in the assay on MES-SA [1] (setting [7]) was 300 nM; with MES-SA [1] (setting [8]) it was 288 nM; with MES-SA/Dx5 [2] (setting [9]), 290 nM; in the assay on MES-SA/Dx5 [2] (setting [10]) it was 295 nM.
Regarding `COc1ccc(NC(=S)N/N=C/c2cccc(C)n2)cc1`, the IC50 with MES-SA [1] (setting [7]) was 4720 nM; with MES-SA [1] (setting [8]) it was 4680 nM; in the assay on MES-SA/Dx5 [2] (setting [9]), 4220 nM; in the assay with MES-SA/Dx5 [2] (setting [10]) it was 4170 nM.
The like results for `COc1ccc(O)c(/C=N/Nc2nc3ccccc3s2)c1` were, in that order, 14900 nM, 13200 nM, 11600 nM and 9330 nM.
Take `C(=N\Nc1ccccn1)/c1ccc2ccccc2n1`: the IC50 in the assay with MES-SA [1] (setting [7]) was 820 nM; in the assay with MES-SA [1] (setting [8]) it was 776 nM; in the assay on MES-SA/Dx5 [2] (setting [9]), 430 nM; in the assay on MES-SA/Dx5 [2] (setting [10]), 427 nM.
`O=[N+]([O-])c1ccc(O)c(/C=N/NC(=S)Nc2cccc(C(F)(F)F)c2)c1`: the IC50 in the assay with MES-SA [1] (setting [7]) is 16400 nM; in the assay on MES-SA/Dx5 [2] (setting [9]), 11900 nM.
For the compound `C/C(=N\Nc1ccccn1)c1ccc2ccccc2n1`, the IC50 was 480 nM in the assay with MES-SA [1] (setting [7]), 479 nM with MES-SA [1] (setting [8]), 380 nM with MES-SA/Dx5 [2] (setting [9]) and 347 nM in the assay on MES-SA/Dx5 [2] (setting [10]).
In the case of `O=C1Nc2ccccc2/C1=N/Nc1nc2ccccc2s1`, the pIC50 entry in the assay on MES-SA [3] and in the assay on MES-SA/Dx5 [4] was “inactive” in each case. The IC50 result with MES-SA [1] (mes-sa) is “Not Active”.
Regarding `COc1ccc(NC(=S)N/N=C(\C)c2ccccc2N)cc1`, the IC50 was 10700 nM with MES-SA [3] (read-out: IC50); 10500 nM in the assay on MES-SA [3] (read-out: pIC50 (converted)); 8020 nM in the assay with MES-SA/Dx5 [4] (read-out: IC50); 7940 nM in the assay with MES-SA/Dx5 [4] (read-out: pIC50 (converted)); 18500 nM in the assay on MES-SA [1] (setting [7]); 17700 nM with MES-SA/Dx5 [2] (setting [9]). Moreover, the IC50 is 20600 nM in the assay on KB 3-1 (read-out: IC50); 20400 nM with KB 3-1 (read-out: pIC50 (converted)); 22300 nM with KB-V1 (read-out: IC50); 22400 nM in the assay on KB-V1 (read-out: pIC50 (converted)); 4350 nM in the assay with A2780 (read-out: IC50); 4270 nM in the assay with A2780 (read-out: pIC50 (converted)). The IC50 in [5] (read-out: IC50) is 4870 nM; in assay [5] (read-out: pIC50 (converted)), 4900 nM.
Consider `C/C(=N\NC(=S)Nc1ccccc1)c1ccccn1`, for which the pIC50 result in the assay with MES-SA [1] and with MES-SA/Dx5 [2] was “inactive” in each case.
With `COc1ccccc1/C=N/Nc1nc2ccccc2s1`, the pIC50 entry in the assay on MES-SA [1] and with MES-SA/Dx5 [2] was “inactive” in each case. In addition, the IC50 result in the assay on MES-SA [1] (mes-sa) and in the assay on MES-SA/Dx5 [2] (mes-sa/dx5) was “Not Active” throughout.
With `C(=N\Nc1nc2ccccc2s1)/c1ccccn1`, the IC50 in the assay on MES-SA [3] (read-out: IC50) was 1420 nM; in the assay with MES-SA [3] (read-out: pIC50 (converted)), 1410 nM; in the assay with MES-SA/Dx5 [4] (read-out: IC50) it was 1020 nM; in the assay on MES-SA/Dx5 [4] (read-out: pIC50 (converted)), 1000 nM; with MES-SA [1] (setting [7]) it was 2700 nM; in the assay with MES-SA [1] (setting [8]), 2690 nM. Moreover, the IC50 in the assay with MES-SA/Dx5 [2] (setting [9]) is 3360 nM; with MES-SA/Dx5 [2] (setting [10]) it was 3090 nM; in the assay with KB 3-1 (read-out: IC50) it was 650 nM; in the assay on KB 3-1 (read-out: pIC50 (converted)), 646 nM; in the assay with KB-V1 (read-out: IC50), 840 nM; in the assay on KB-V1 (read-out: pIC50 (converted)), 813 nM. Moreover, the IC50 in the assay on A2780 (read-out: IC50) is 590 nM; in the assay on A2780 (read-out: pIC50 (converted)), 575 nM; in assay [5] (read-out: IC50) it was 450 nM; in [5] (read-out: pIC50 (converted)), 447 nM. The “Ratio IC50” value in [6] is 1.41.
For the compound `C/C(=N\NC(=S)Nc1ccc(C)cc1)c1ccccc1O`, the IC50 was 10900 nM in the assay with MES-SA [1] (setting [7]), 9770 nM in the assay on MES-SA [1] (setting [8]), 3460 nM in the assay with MES-SA/Dx5 [2] (setting [9]) and 4370 nM with MES-SA/Dx5 [2] (setting [10]).
Take `C/C(=N\NC(=S)Nc1cccc(C)c1)c1ccccn1`: the IC50 in the assay with MES-SA [1] (setting [7]) is 32 nM; in the assay on MES-SA [1] (setting [8]), 31.6 nM; in the assay with MES-SA/Dx5 [2] (setting [9]), 63 nM; with MES-SA/Dx5 [2] (setting [10]), 61.7 nM.
On to `C/C(=N\NC(=S)Nc1ccccc1C)c1ccccn1`, for which the IC50 with MES-SA [1] (setting [7]) was 30 nM; in the assay on MES-SA [1] (setting [8]), 29.5 nM; in the assay with MES-SA/Dx5 [2] (setting [9]), 92 nM; with MES-SA/Dx5 [2] (setting [10]), 87.1 nM.
